Data taken from ChEMBL document CHEMBL2331412, “Oxo-heterocyclic fused naphthalimides as antitumor agents: synthesis and biological evaluation” (Eur J Med Chem, 2013).
Active and inactive are the calls of the source. The calls are words filed in the database; no cut-off is given here.

Legend:
[1] = Cytotoxicity against human LO2 cells by SRB assay; type: cell-based; settings: L02
[2] = tested on: A549; assay: Cytotoxicity against human A549 cells by SRB assay; type: functional, cell-based
[3] = tested on: P388; assay: Cytotoxicity against mouse P388 cells by tetrazolium-formazan assay; type: functional, cell-based
[4] = species on record: Bos taurus; assay: Inhibition of calf thymus topoisomerase 1-mediated pBR322 relaxation at 100 uM after 30 mins by agarose gel electrophoresis
Summary of the method: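 Topoisomerase I and compound were incubated 30 min at 37 °C in topo I buffer with 0.01% BSA. Reactions were stopped with SDS and loading dye, then run on 0.8% agarose in TAE for 35 min at 120 V, stained with ethidium bromide and imaged under UV.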

[5] = target: DNA topoisomerase 2-alpha (Homo sapiens) (UniProt P11388); assay: Inhibition of human topoisomerase 2a-mediated kinetoplast decatenation at 100 uM after 30 mins by agarose gel electrophoresis
Summary of the method: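 ATP-dependent kDNA decatenation by 1 unit human topo IIα. Incubated 30 min at 37 °C in 50 mM Tris-HCl pH 8, 150 mM NaCl, 10 mM MgCl2, 2 mM ATP and 0.5 mM DTT. Stopped with SDS, run on 0.8% agarose in TAE for 50 min at 120 V, stained with ethidium bromide and imaged under UV.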

[6] = species on record: Bos taurus; assay: Inhibition of calf thymus topoisomerase 1-mediated pBR322 relaxation at 200 uM after 30 mins by agarose gel electrophoresis
Summary of the method: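 Topoisomerase I and compound incubated 30 min at 37 °C in topoisomerase I buffer with 0.01% BSA. Reactions were stopped with 10% SDS and loading dye. Products were resolved on a 0.8% agarose gel in TAE for 35 min at 120 V, stained with ethidium bromide at room temperature and photographed under UV.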

[7] = Binding affinity to Poly(dAdT).Poly(dAdT) (unknown origin)
Summary of the method: (§1)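 Fluorescence titration in 20 mM sodium phosphate pH 7.0 at 20 ± 1 °C. Compound held at 3 × 10^-6 M while polydeoxynucleotide was varied from 0 to 6.32 × 10^-5 M. Ka was obtained by nonlinear curve fitting of the data. The ratio line is the GC-polymer Ka divided by the AT-polymer Ka.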

[8] = Selectivity ratio of Ka for Poly(dGdC).Poly(dGdC) (unknwon origin) to Ka for Poly(dAdT).Poly(dAdT) (unknown origin); summary of the method: as §1
[9] = tested on: DNA; assay: Binding affinity to calf thymus DNA at 20 uM after 1 hr by fluorimetric analysis; type: nucleic-acid assay; settings: Bos taurus; 10 uM; in the assay text read “at 10 uM” for “at 20 uM”
Summary of the method: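 Fluorescence quenching with increasing calf thymus DNA in 20 mM Tris-HCl pH 7.5 containing 1% DMSO (v/v). Mixtures were stirred for 1 h at 25 °C in the dark before each spectrum was recorded. Kb came from nonlinear fitting of fluorescence intensity against DNA concentration.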

[10] = tested on: DNA; assay: Binding affinity to calf thymus DNA at 20 uM by circular dichroism analysis; type: nucleic-acid assay; settings: Bos taurus
Summary of the method: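 Circular dichroism spectra of compound with calf thymus DNA in 20 mM Tris-HCl pH 7.5 containing 1% DMSO (v/v). Recorded in a 1 cm quartz cell over 240–300 nm.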

[11] = Binding affinity to Poly(dGdC).Poly(dGdC) (unknown origin); summary of the method: as §1
[12] = Binding affinity to 5'TGCGCA3'/3'ACGCGT5' (unknown origin)
[13] = Binding affinity to 5'ACCGGT3'/3'TGGCCA5' (unknown origin)
[14] = Binding affinity to 5'ACGGCT3'/3'TGCCGA5'(unknown origin)
[15] = Binding affinity to 5'ACGCCT3'/3'TGCGGA5' (unknown origin)
[16] = Binding affinity to 5'ACCCGT3'/3'TGGGCA5' (unknown origin)
[17] = Binding affinity to 5'ACCCCT3'/3'TGGGGA5' (unknown origin)
[18] = Binding affinity to 5'ATGCGCAT3'/3'TACGCGTA5' (unknown origin)
[19] = Binding affinity to 5'TGGCGA3'/3'ACCGCT5' (unknown origin)

Sequence of DNA topoisomerase 2-alpha (Homo sapiens) (P11388 whole entry): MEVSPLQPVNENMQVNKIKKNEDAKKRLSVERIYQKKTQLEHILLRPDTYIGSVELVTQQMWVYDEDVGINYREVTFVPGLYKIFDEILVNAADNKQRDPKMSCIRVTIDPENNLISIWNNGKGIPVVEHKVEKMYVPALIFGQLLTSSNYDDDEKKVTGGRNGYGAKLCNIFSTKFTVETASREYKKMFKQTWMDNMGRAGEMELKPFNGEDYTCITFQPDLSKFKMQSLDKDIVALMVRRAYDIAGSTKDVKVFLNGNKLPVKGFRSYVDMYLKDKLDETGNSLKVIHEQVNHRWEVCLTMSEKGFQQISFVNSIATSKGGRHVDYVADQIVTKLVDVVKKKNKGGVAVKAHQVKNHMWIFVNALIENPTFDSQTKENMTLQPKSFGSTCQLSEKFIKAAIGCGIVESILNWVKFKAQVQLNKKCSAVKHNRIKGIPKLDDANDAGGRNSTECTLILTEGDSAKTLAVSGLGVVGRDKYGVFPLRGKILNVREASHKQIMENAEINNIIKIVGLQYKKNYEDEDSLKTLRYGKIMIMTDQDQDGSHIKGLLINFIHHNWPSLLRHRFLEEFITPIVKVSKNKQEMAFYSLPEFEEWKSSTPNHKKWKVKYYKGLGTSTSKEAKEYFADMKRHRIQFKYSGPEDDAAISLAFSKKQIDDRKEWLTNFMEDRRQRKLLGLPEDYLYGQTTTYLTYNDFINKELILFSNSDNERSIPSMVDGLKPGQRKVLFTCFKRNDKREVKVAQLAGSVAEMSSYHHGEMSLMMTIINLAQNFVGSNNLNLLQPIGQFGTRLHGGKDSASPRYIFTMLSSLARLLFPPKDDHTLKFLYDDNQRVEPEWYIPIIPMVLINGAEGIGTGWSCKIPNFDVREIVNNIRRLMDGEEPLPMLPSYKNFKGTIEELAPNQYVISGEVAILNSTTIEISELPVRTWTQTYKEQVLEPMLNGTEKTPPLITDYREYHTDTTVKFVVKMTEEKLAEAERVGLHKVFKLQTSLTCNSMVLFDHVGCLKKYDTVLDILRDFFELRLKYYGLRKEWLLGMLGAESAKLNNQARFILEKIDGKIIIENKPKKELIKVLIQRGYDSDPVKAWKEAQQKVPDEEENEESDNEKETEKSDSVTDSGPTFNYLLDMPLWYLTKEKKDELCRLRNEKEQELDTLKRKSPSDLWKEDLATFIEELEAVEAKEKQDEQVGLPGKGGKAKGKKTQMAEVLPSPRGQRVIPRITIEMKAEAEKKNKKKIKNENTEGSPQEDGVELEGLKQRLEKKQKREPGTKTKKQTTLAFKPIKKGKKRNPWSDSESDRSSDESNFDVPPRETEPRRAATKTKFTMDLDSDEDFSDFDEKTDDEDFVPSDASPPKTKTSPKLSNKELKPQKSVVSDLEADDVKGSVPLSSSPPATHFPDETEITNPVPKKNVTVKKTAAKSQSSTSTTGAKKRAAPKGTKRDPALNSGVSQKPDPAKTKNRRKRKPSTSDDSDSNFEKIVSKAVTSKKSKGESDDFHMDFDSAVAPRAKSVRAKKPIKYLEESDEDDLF

Structure (SMILES) | IC50 [1] [nM] | IC50 [2] [nM] | IC50 [3] [nM] | other results
CN(C)CCCn1c(=O)c2ccc3oc4ccccc4c4ccc(c1=O)c2c34 | 10300 | 98300 | 3500 | 
COc1cc([C@@H]2c3cc4c(cc3[C@@H](O[C@@H]3O[C@@H]5CO[C@@H](C)O[C@H]5[C@H](O)[C@H]3O)[C@H]3COC(=O)[C@H]23)OCO4)cc(OC)c1O |  |  |  | Topoisomerase 1 relaxation inhibition (qualitative) [4]: Active; Inhibition (qualitative) [5]: Active
CN(C)CCN1C(=O)c2cccc3c2c(cc2nc(-c4ccccc4)oc23)C1=O | 3000 | 530 | 2500 | 
CC[C@@]1(O)C(=O)OCc2c1cc1n(c2=O)Cc2cc3ccccc3nc2-1 |  |  |  | inhibition [6]: Active
Cc1ccc(-c2nc3cc4c5c(cccc5c3o2)C(=O)N(CCN(C)C)C4=O)cc1 | 6700 | 34700 | 19300 | 
CN(C)CCN1C(=O)c2cccc3c2c(cc2nc(-c4ccc([N+](=O)[O-])cc4)oc23)C1=O | > 100000 | 17800 | 100000 | 
O=c1c2ccc3sc4ccccc4c4ccc(c(=O)n1CCN1CCNCC1)c2c34 |  | 100000 | > 100000 | 
CN(C)CCN1C(=O)c2cccc3cc(N)cc(c23)C1=O [AMONAFIDE] | 5000 |  |  | Inhibition (qualitative) [5]: Active
CN(C)CCCN1C(=O)c2cccc3c2c(cc2c4ccccc4sc32)C1=O |  | 250 | 320 | 
Cc1ccc(-c2nc3cc4c5c(cccc5c3s2)C(=O)N(CCN(C)C)C4=O)cc1 |  | 420 | 620 | 
CN(C)CCN1C(=O)c2cccc3c2c(cc2c4ccccc4sc32)C1=O | 900 |  |  | Ka [7]: 8 ×10⁶ /M; Selectivity ratio [8]: 10; Ka [9]: 1.1 ×10⁵ /M; Activity [10]: Active; Topoisomerase 1 relaxation inhibition (qualitative) [4]: Active; Inhibition (qualitative) [5]: Active; Ka [11]: 7.6 ×10⁷ /M
O=c1c2ccc3oc4ccccc4c4ccc(c(=O)n1CCN1CCNCC1)c2c34 | 11500 | 29000 | 4520 | 
CN(C)CCCn1c(=O)c2ccc3sc4ccccc4c4ccc(c1=O)c2c34 |  | 190 | 630 | 
COc1ccc(-c2nc3cc4c5c(cccc5c3o2)C(=O)N(CCN(C)C)C4=O)cc1 | 3400 | 6600 | 1290 | 
CN(C)CCN1C(=O)c2cccc3c2c(cc2nc(-c4ccc(Cl)cc4)oc23)C1=O | > 100000 | 72400 | 20100 | 
CN(C)CCn1c(=O)c2ccc3sc4ccccc4c4ccc(c1=O)c2c34 | 4100 |  |  | Ka [12]: 3.33 ×10⁶ /M; Ka [7]: 4.48 ×10⁵ /M; Ka [13]: 4 ×10⁵ /M; Selectivity ratio [8]: 10; Ka [14]: 3 ×10⁴ /M; Ka [9]: 9.7 ×10⁴ /M; Activity [10]: Active; Ka [15]: 1.92 ×10⁵ /M; Ka [16]: 9.09 ×10⁵ /M; Topoisomerase 1 relaxation inhibition (qualitative) [4]: Active; Ka [17]: 1.89 ×10⁵ /M; Inhibition (qualitative) [5]: Active; Ka [18]: 4.76 ×10⁵ /M; Ka [11]: 4.76 ×10⁶ /M; Ka [19]: 2.13 ×10⁵ /M
COc1ccccc1-c1nc2cc3c4c(cccc4c2o1)C(=O)N(CCN(C)C)C3=O | 1900 | 890 | 1300 | 
CCCCN1C(=O)c2cccc3c2c(cc2c4ccccc4oc32)C1=O | > 100000 | 1400 | > 100000 | 
CCCCn1c(=O)c2ccc3sc4ccccc4c4ccc(c1=O)c2c34 |  | 870 | 1200 | 
COc1ccc(-c2nc3cc4c5c(cccc5c3s2)C(=O)N(CCN(C)C)C4=O)cc1 |  | 16 | 430 | 
CN(C)CCn1c(=O)c2ccc3oc4ccccc4c4ccc(c1=O)c2c34 | 4100 | 610 | 1110 | Ka [12]: 1.28 ×10⁵ /M; Ka [7]: 1.32 ×10⁵ /M; Ka [13]: 1.12 ×10⁵ /M; Ka [14]: 5.9 ×10³ /M; Ka [9]: 1.45 ×10⁵ /M; Activity [10]: Active; Ka [15]: 6.9 ×10³ /M; Ka [16]: 1.2 ×10⁴ /M; Topoisomerase 1 relaxation inhibition (qualitative) [4]: Active; Ka [17]: 1.72 ×10⁵ /M; Inhibition (qualitative) [5]: Active; Ka [18]: 8 ×10⁴ /M; Ka [11]: 6.89 ×10⁵ /M; Ka [19]: 8.4 ×10⁴ /M
CN(C)CCN1C(=O)c2cccc3c2c(cc2c4ccccc4oc32)C1=O | 5000 | 360 | 650 | Ka [7]: 5 ×10⁶ /M; Ka [9]: 2.89 ×10⁵ /M; Activity [10]: Active; Topoisomerase 1 relaxation inhibition (qualitative) [4]: Active; Inhibition (qualitative) [5]: Active; Ka [11]: 6.36 ×10⁶ /M
CCCCn1c(=O)c2ccc3oc4ccccc4c4ccc(c1=O)c2c34 | > 100000 | 5390 | > 100000 | 
CN(C)CCN1C(=O)c2cccc3c2c(cc2nc(-c4ccccc4)sc23)C1=O |  | 85 | 660 | 
CCCCN1C(=O)c2cccc3c2c(cc2c4ccccc4sc32)C1=O |  | 1350 | 740 | 
O=C1c2cccc3c2c(cc2c4ccccc4sc32)C(=O)N1CCN1CCNCC1 |  | 11800 | 72400 | 
CN(C)CCCN1C(=O)c2cccc3c2c(cc2c4ccccc4oc32)C1=O | 6600 | 740 | 170 | 
